Assay results taken from article PMC5218545 (Angewandte Chemie (International ed. in English), 2016).

Columns and labels:
Format in all cases: biochemical
[1] = target: T1, 15-LOX-1 in tissue lysates from different mice organs (Mus musculus, UniProt P39654); experiment: Activity-based labeling in mouse tissue lysates; settings: inhibitor 90 μM, three characteristic bands
T1 sequence (P39654 1-663): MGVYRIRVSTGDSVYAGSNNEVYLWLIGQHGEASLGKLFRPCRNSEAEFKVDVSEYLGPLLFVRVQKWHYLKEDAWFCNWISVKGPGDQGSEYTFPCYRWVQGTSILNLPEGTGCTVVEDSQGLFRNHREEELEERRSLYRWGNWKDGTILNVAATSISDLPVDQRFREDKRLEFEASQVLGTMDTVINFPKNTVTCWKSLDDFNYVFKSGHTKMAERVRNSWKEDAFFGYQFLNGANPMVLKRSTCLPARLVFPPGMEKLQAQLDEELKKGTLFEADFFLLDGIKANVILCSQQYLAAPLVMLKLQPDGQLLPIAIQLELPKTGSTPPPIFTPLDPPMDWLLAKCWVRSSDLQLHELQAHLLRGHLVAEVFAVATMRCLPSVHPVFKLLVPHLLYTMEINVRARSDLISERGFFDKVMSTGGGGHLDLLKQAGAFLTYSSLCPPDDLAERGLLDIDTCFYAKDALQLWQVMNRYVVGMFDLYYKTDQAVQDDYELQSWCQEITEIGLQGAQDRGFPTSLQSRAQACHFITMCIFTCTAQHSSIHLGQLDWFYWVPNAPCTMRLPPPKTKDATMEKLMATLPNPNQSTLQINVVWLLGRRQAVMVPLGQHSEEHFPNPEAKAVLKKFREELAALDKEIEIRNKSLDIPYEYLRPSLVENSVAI
Summary of the method: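 Mouse heart tissue lysate: endogenous enzyme preincubated with inhibitors at 90 μM, then labeled with an alkene-tagged bis-alkyne probe. The probe was biotinylated by oxidative Heck coupling with biotinyl phenyl boronic acid. Labeled proteins were detected on blot with HRP-conjugated streptavidin luminescence.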

[2] = target: T2, endogenous 15-LOX-1 in HeLa cell lysate (Homo sapiens, UniProt P16050); experiment: Activity-based labeling in HeLa cell lysate; settings: inhibitor 90 μM; bands also characterized by the 15-LOX-1 antibody
T2 sequence (P16050 1-662): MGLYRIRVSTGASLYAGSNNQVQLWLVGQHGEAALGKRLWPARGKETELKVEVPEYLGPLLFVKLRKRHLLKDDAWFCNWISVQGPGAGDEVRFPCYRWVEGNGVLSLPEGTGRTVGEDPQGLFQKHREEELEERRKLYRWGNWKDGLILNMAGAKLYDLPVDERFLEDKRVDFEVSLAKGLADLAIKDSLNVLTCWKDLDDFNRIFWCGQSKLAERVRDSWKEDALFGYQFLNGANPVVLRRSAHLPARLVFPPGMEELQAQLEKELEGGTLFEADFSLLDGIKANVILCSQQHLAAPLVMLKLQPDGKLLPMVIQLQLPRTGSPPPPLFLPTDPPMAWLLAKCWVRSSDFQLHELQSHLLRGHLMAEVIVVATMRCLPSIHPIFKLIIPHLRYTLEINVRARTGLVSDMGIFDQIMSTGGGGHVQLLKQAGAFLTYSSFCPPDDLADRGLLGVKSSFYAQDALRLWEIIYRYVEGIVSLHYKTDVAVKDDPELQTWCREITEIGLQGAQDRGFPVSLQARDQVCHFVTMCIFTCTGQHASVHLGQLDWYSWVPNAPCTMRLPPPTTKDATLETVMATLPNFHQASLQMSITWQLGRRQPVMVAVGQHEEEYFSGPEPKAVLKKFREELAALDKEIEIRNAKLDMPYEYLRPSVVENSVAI
Summary of the method: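 HeLa cell lysate: endogenous enzyme preincubated with inhibitors at 90 μM, then labeled with an alkene-tagged bis-alkyne probe. Biotinylation by oxidative Heck reaction with biotinyl phenyl boronic acid. Blots were first probed with 15-LOX antibody, then stripped and developed with HRP-conjugated streptavidin by on-blot luminescence. Included no-probe controls.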

[3] = target: T3, recombinant purified enzyme 15-LOX-1 (Homo sapiens, UniProt P16050); experiment: ABPP two-step labeling of recombinant purified 15-LOX-1; settings: 10 min incubation with inhibitor, then 2 min with probe N144
T3 sequence (P16050 1-662): T2 sequence (P16050 1-662)
Summary of the method: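 Recombinant purified human 15-LOX-1 preincubated 10 min with a reversible 15-LOX-1 inhibitor or a 5-LOX inhibitor as control. Then 2 min with an alkene-tagged bis-alkyne probe. Biotinyl phenyl boronic acid was attached to the terminal alkene by oxidative Heck reaction. Equal enzyme amounts were run on Western blot and detected by HRP-streptavidin luminescence, alongside Coomassie staining and no-probe controls.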

| SMILES | effect of inhibitor on N144 labeling in mouse heart lysate [1] | effect of inhibitor on N144 labeling in HeLa cell lysates [2] | effect of inhibitor pre-incubation on N144 labeling of recombinant 15-LOX-1 [3] |
| --- | --- | --- | --- |
| c1ccc2c(c1)SCc1c-2[nH]c2ccccc12 [PD-146176] | reduced labeling | decrease of the labeling | labeling was clearly inhibited |
| CC(c1cc2ccccc2s1)N(O)C(N)=O (stereo not shown) [Zileuton] |  |  | did not affect the labeling |
